Apaf-1 inh = inhibitors of human Apaf-1 apoptosome, primary screen, biochemical, DEVD-Rh110 fluorescence, uHTS; reconstituted apoptosome caspase-3 activity; inhibition, % at 20 µM; Apoptotic protease-activating factor 1 (Homo sapiens), O14727; 0.71% of 330,000 active; AID 489030, 2010; active means inhibition of at least 40% at 20 µM;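 further: plate controls were DMSO wells for no effect and DEVD-CHO caspase inhibitor wells for full effect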
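System – cell-free apoptosome with Apaf-1, procaspase-3 and caspase-9 · Buffer or medium – pH 7.5 Hepes buffer with CHAPS, BSA, DTT · Also added – cytochrome c with DEVD-Rh110 · Times – 30 min compound preincubation, 50 min activation, room temperature · Technique – Rh110 fluorescence intensity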
SENP6 block = SENP6 protease inhibitors, primary screen, biochemical, luminescence, uHTS. Recombinant SENP6 catalytic domain, aminoluciferin luminescence. inhibition, % at 10 µM. 1.8% of 330,000 active. AID 2599, 2010;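 active means inhibition above about 50% at the single tested dose, limit read from the data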;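 further: plate controls were DMSO wells with enzyme for no effect and DMSO wells lacking enzyme for full effect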
UBC13 inh = UBC13 polyubiquitin chain formation inhibitors, primary screen, biochemical, TR-FRET, uHTS; inhibition, % at 20 µM; 0.47% of 330,000 active; AID 485273, 2010; in the data active means inhibition above about 45%, passing the limit was not always enough
SENP8 block-1 = human SENP8 protease inhibitors, primary screen, biochemical, fluorescence, Nedd8 protein substrate, uHTS; Sentrin-specific protease 8 (Homo sapiens), Q96LD8; recombinant SENP8; inhibition, % at 20 µM; 0.64% of 360,000 active; AID 602440, 2012; in the data active means inhibition mostly above about 40%, no sharp cut-off; inactive means mostly below about 27%
SENP7 block = SENP7 protease inhibitors, primary screen, biochemical, luminescence, uHTS; Sentrin-specific protease 7 (Homo sapiens), Q9BQF6; recombinant SENP7, Z-RLRGG-aminoluciferin luminescence, 40 min; inhibition, % at 5 µM; 1.5% of 330,000 active;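 active means inhibition above about 50% at the single test dose, limit read from the data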;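 further: plate controls were DMSO with enzyme for no effect and no enzyme buffer wells for full effect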
SENP8 block-2 = SENP8 protease inhibitors, primary screen, biochemical, luminescence; Sentrin-specific protease 8 (Homo sapiens), Q96LD8; purified SENP8, Z-RLRGG-aminoluciferin cleavage; inhibition, % at 10 µM; 1.2% of 330,000 active; in the data active means inhibition above about 50%
The depositor's hits bear a star. Shown are actives, neighbours in structure and some others; about 3% of the full set was active somewhere.

What do the screens show for `C#CCOCCOCCOCCNc1nc(N2CCN(C(=O)CCCCCCCCCCNC(=O)[C@H](CCCCN)n3cc(C[C@@H](C)CC)nn3)CC2)nc(N2CCN(C(=O)CCCCCCCCCCNC(=O)[C@@H]([C@H](C)O)n3cc(C)nn3)CC2)n1`?
Apaf-1 inh: 58*; SENP6 block: -44; UBC13 inh: 118*; SENP8 block-1: 28; SENP7 block: 7; SENP8 block-2: -32

How did O=C(NCC(F)(F)F)c1cc2c(c(-c3cccc(-c4ccccc4F)c3)n1)[C@H](CCO)N(C(=O)CC1CC1)C2 do in these assays?
SENP8 block-1: 16

How did Cc1cccc(NC2=C/C(=N/S(=O)(=O)c3cccs3)c3ccccc3C2=O)c1 do in these assays?
SENP8 block-1: 103*

How did Cc1nc(/C(N)=N/OC(=O)c2cccc(Cl)c2)c(C(F)(F)F)o1 do in these assays?
Apaf-1 inh: -13; SENP6 block: -7; UBC13 inh: 5; SENP8 block-1: 10; SENP7 block: 4; SENP8 block-2: -7

Results for CN(C)c1ccc(C=Nc2ccccc2)cc1 ?
Apaf-1 inh: -18; SENP6 block: -11; UBC13 inh: -5; SENP8 block-1: 0; SENP7 block: -3; SENP8 block-2: -6

How did COc1ccc(-c2cn3cccc(C)c3n2)cc1Br do in these assays?
Apaf-1 inh: 6; SENP6 block: -9; UBC13 inh: 12; SENP8 block-1: -60; SENP7 block: 68*; SENP8 block-2: 59*

Results for Cc1cc(=O)[nH]c(N/N=C/c2c(C)nn(-c3ccccc3)c2C)n1 ?
Apaf-1 inh: -9; SENP6 block: -14; UBC13 inh: 9; SENP8 block-1: -12; SENP7 block: -3; SENP8 block-2: 5

Results for Cc1nnc(N2CCOCC2)c2nn(-c3ccccc3)c(C)c12 ?
Apaf-1 inh: -6; SENP6 block: -1; UBC13 inh: -1; SENP8 block-1: -92; SENP7 block: 1; SENP8 block-2: 2

Results for N#C/C(=C(/O)c1ccc2c(c1)OCO2)c1nc2cc(C(F)(F)F)ccc2s1 ?
Apaf-1 inh: -3; SENP6 block: 48; UBC13 inh: -6; SENP8 block-1: -51; SENP7 block: 5; SENP8 block-2: 54*

What do the screens show for `Cc1ccc(N=c2ssnc2Cl)cc1`?
Apaf-1 inh: 6; SENP6 block: -8; UBC13 inh: -8; SENP8 block-1: 28; SENP7 block: -6; SENP8 block-2: -7

What do the screens show for `CCN1C(N(C)CCc2cccs2)=N[C@@H](c2ccccc2)C(C(=O)OC)=C1C`?
Apaf-1 inh: 8; SENP6 block: -1; UBC13 inh: 14; SENP8 block-1: -20; SENP7 block: 3; SENP8 block-2: -1

What do the screens show for `COc1ccc(CC2=CC(=O)c3ccccc3C2=O)cc1`?
Apaf-1 inh: 50*; SENP6 block: 5; UBC13 inh: -27; SENP8 block-1: -414; SENP7 block: -8; SENP8 block-2: -17

How did CC(C)c1ccc(S(=O)(=O)/N=C2/C=CC(=O)c3ccccc32)cc1 do in these assays?
Apaf-1 inh: 72*; SENP6 block: 27; UBC13 inh: -69; SENP7 block: 13; SENP8 block-2: 6

Results for COc1ccccc1C(=O)Nc1nc2ccccc2[nH]1 ?
Apaf-1 inh: 7; SENP6 block: 98*; UBC13 inh: 7; SENP8 block-1: -23; SENP7 block: 101*; SENP8 block-2: 97*

How did CCc1ccc2[nH]c(O)c(N=NC3=NC(=O)CS3)c2c1 do in these assays?
Apaf-1 inh: -8; SENP6 block: -16; UBC13 inh: -12; SENP8 block-1: 27*; SENP7 block: -2; SENP8 block-2: -2

Results for CC1(C)CC(=O)C=C(c2ccc(COC(=O)C3CC3)cc2)C1=O ?
SENP8 block-1: 17

Results for O=C(c1[nH]c(C(F)(F)F)nc1-c1ccccc1)N1CCc2ccccc2C1 ?
SENP8 block-1: 9

What do the screens show for `Clc1ccccc1OCc1nc(-c2ccccn2)no1`?
Apaf-1 inh: 2; SENP6 block: 86*; UBC13 inh: 2; SENP8 block-1: 26; SENP7 block: 84*; SENP8 block-2: 69*

What do the screens show for `O=C1C(Cl)=C(Nc2ccc(O)cc2)C(=O)c2ccccc21`?
Apaf-1 inh: 26; SENP6 block: 26; UBC13 inh: -231; SENP8 block-1: 41*; SENP7 block: 0; SENP8 block-2: 11

How did O=C1/C(=N\S(=O)(=O)c2cccs2)C([n+]2cccc(Cc3ccccc3)c2)=C([O-])c2ccccc21 do in these assays?
Apaf-1 inh: 34; SENP6 block: 49; UBC13 inh: -105; SENP8 block-1: 77*; SENP7 block: 30; SENP8 block-2: 31

Results for CCN(CC)c1ccc(NC(=O)CSc2ccsc2[N+](=O)[O-])c(C)c1 ?
Apaf-1 inh: 22; SENP6 block: 7; UBC13 inh: -6; SENP8 block-1: 46*; SENP7 block: 6; SENP8 block-2: 3

Results for O=C(/C=C\Nc1ccc2c(c1)OCO2)c1ccc(Cl)s1 ?
Apaf-1 inh: -8; SENP6 block: 13; UBC13 inh: -15; SENP8 block-1: 19; SENP7 block: 71*; SENP8 block-2: 18

How did Cc1cccc(C)c1NC(=O)C(c1ccccc1OC(F)(F)F)N1CCN(C/C=C/c2ccccc2)CC1 (stereo not given) do in these assays?
SENP8 block-1: 22

Results for O=C1C=C(O)CC2(CCCCC2)C1 ?
SENP8 block-1: 6

Results for CNC1=C(N(C(C)=O)c2ccc(Br)cc2)C(=O)c2ccccc2C1=O ?
SENP8 block-1: 84*

What do the screens show for `CC1Cc2ccccc2N1C(=O)COC(=O)c1ccco1` (stereo not given)?
SENP8 block-1: 6

Results for C=CCn1c(N)c(C(=O)Nc2cccc(C)c2)c2nc3ccccc3nc21 ?
Apaf-1 inh: 48*; SENP6 block: 37; UBC13 inh: 8; SENP8 block-1: -322; SENP7 block: 11; SENP8 block-2: 11

Assay outcomes as filed in PubChem BioAssay.
